{"source": "ChEMBL document CHEMBL1212766", "about": "“Dose escalation study of the safety, tolerability, and pharmacokinetics of nemonoxacin (TG-873870), a novel potent broad-spectrum nonfluorinated quinolone, in healthy volunteers” (Antimicrob Agents Chemother, 2010)", "key": {"[1]": {"test_system": "Staphylococcus aureus", "assay": "Antimicrobial activity against methicillin-sensitive Staphylococcus aureus", "assay_type": "functional"}, "[2]": {"test_system": "Homo sapiens", "assay": "Toxicity in healthy human assessed as occurrence of ear pain at 25 […], po", "assay_type": "organism-based", "design": "route oral", "details": "in vivo"}, "[3]": {"assay": "Terminal phase elimination half-life in healthy human at 50 mg/kg, po administered single dose", "assay_type": "ADME, organism-based", "design": "route oral", "details": "in vivo", "how_it_was_run": "(§1)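 After one fasted oral dose (six healthy subjects per cohort), plasma was sampled from 0.5 to 96 h and assayed by LC-MS/MS (LLOQ 5 ng/ml). λz came from least-squares regression on at least the last three log-concentration points, and t1/2 = 0.693/λz. Values are means (SD).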"}, "[4]": {"test_system": "Homo sapiens", "assay": "Toxicity in healthy human assessed as occurrence of pruritus at 125 […], po", "assay_type": "organism-based", "design": "route oral", "details": "in vivo"}, "[5]": {"test_system": "Homo sapiens", "assay": "Toxicity in healthy human assessed as occurrence of nausea at 250 […], po", "assay_type": "organism-based", "design": "route oral", "details": "in vivo"}, "[6]": {"test_system": "Homo sapiens", "assay": "Toxicity in healthy human assessed as occurrence of nausea at 50 […], po", "assay_type": "organism-based", "design": "route oral", "details": "in vivo"}, "[7]": {"test_system": "Streptococcus pneumoniae", "assay": "Antimicrobial activity against Streptococcus pneumoniae", "assay_type": "functional"}, "[8]": {"test_system": "Homo sapiens", "assay": "Toxicity in healthy human assessed as occurrence of oral hypoesthesia at 50 […], po", "assay_type": "organism-based", "design": "route oral", "details": "in vivo"}, "[9]": {"test_system": "Homo sapiens", "assay": "Toxicity in healthy human assessed as occurrence of oral hypoesthesia at 500 […], po", "assay_type": "organism-based", "design": "route oral", "details": "in vivo"}, "[10]": {"test_system": "Homo sapiens", "assay": "Toxicity in healthy human assessed as occurrence of abdominal pain at 250 […], po", "assay_type": "organism-based, Abdomen", "design": "route oral", "details": "in vivo", "how_it_was_run": "(§2)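 Double-blind, placebo-controlled single ascending oral dose; two placebo and six active subjects per cohort. Adverse events were recorded throughout the dosing period and at follow-up, with confinement to 96 h after dosing. Results are reported as number and percentage of subjects with the event (n/N × 100).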"}, "[11]": {"assay": "Cmax in healthy human at 1000 mg, po administered as single dose", "details": "in vivo"}, "[12]": {"assay": "Tmax in healthy human at 1000 mg/kg, po administered as single dose", "assay_type": "ADME, organism-based", "design": "route oral", "details": "in vivo", "how_it_was_run": "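Tmax was read by visual inspection of individual plasma concentration–time profiles. Plasma was sampled at 0.5-h steps early on and then out to 96 h, and assayed by LC-MS/MS. Subjects were fasted healthy volunteers, six per cohort, given one oral dose with 240 ml water. Values are means (SD).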"}, "[13]": {"test_system": "Streptococcus pneumoniae", "assay": "Antimicrobial activity against ciprofloxacin-resistant Streptococcus pneumoniae", "assay_type": "functional"}, "[14]": {"test_system": "Homo sapiens", "assay": "Clearance in healthy human at 50 mg/kg, po administered as single dose", "assay_type": "ADME, organism-based", "design": "route oral", "details": "in vivo", "how_it_was_run": "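Randomized, double-blind, placebo-controlled single ascending oral dose in fasted healthy subjects (six on drug per cohort, with 240 ml water). Plasma sampled predose through 96 h and assayed by validated LC-MS/MS over 5–5,000 ng/ml. Oral clearance (CL_o) came from noncompartmental analysis, with AUC_0-∞ from linear trapezoids plus C_last/λz. Values are means (SD).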"}, "[15]": {"test_system": "Homo sapiens", "assay": "Toxicity in healthy human assessed as occurrence of headache at 500 […], po", "assay_type": "organism-based", "design": "route oral", "details": "in vivo"}, "[16]": {"test_system": "Homo sapiens", "assay": "Toxicity in healthy human assessed as occurrence of erythema at 25 […], po", "assay_type": "organism-based", "design": "route oral", "details": "in vivo"}, "[17]": {"test_system": "Homo sapiens", "assay": "Toxicity in healthy human assessed as occurrence of abdominal pain at 125 […], po", "assay_type": "organism-based, Abdomen", "design": "route oral", "details": "in vivo", "how_it_was_run": "as §2"}, "[18]": {"test_system": "Homo sapiens", "assay": "Toxicity in healthy human assessed as occurrence of erythema at 1000 […], po", "assay_type": "organism-based", "design": "route oral", "details": "in vivo"}, "[19]": {"assay": "Terminal phase elimination half-life in healthy human at 500 […], po administered single dose", "assay_type": "ADME, organism-based", "design": "route oral", "details": "in vivo", "how_it_was_run": "as §1"}, "[20]": {"test_system": "Streptococcus pneumoniae", "assay": "Ratio of fAUC to MIC90 for penicillin-intermediate Streptococcus pneumoniae", "assay_type": "functional", "how_it_was_run": "(§3)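 Fasted healthy adults got a single oral 500 mg dose with 240 ml water. Plasma was sampled predose to 96 h and assayed by LC-MS/MS (5–5,000 ng/ml). Cmax was read from individual profiles, and AUC0-∞ came from linear trapezoid plus extrapolation. Free fraction was measured by ultrafiltration (30,000 MWCO) of 0.5 and 6 h plasma. Free exposure was divided by the isolate MIC90.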"}, "[21]": {"test_system": "Streptococcus pneumoniae", "assay": "Ratio of fCmax to MIC90 for ciprofloxacin-resistant Streptococcus pneumoniae", "assay_type": "functional", "how_it_was_run": "as §3"}, "[22]": {"test_system": "Homo sapiens", "assay": "AUC (0 to infinity) in healthy human at 1000 mg, po administered as single dose", "details": "in vivo"}, "[23]": {"assay": "Cmax in healthy human at 250 mg, po administered as single dose", "details": "in vivo"}, "[24]": {"test_system": "Homo sapiens", "assay": "Toxicity in healthy human assessed as occurrence of nausea at 25 […], po", "assay_type": "organism-based", "design": "route oral", "details": "in vivo"}, "[25]": {"test_system": "Homo sapiens", "assay": "Terminal volume of distribution in healthy human at 500 mg, po administered as single dose", "details": "in vivo"}, "[26]": {"test_system": "Homo sapiens", "assay": "Toxicity in healthy human assessed as occurrence of headache at 1500 […], po", "assay_type": "organism-based", "design": "route oral", "details": "in vivo"}, "[27]": {"assay": "Renal clearance in healthy human at 500 mg, po administered as single dose", "details": "in vivo, read-out: CL_renal (converted)"}, "[28]": {"test_system": "Homo sapiens", "assay": "Toxicity in healthy human assessed as occurrence of erythema at 125 […], po", "assay_type": "organism-based", "design": "route oral", "details": "in vivo"}, "[29]": {"test_system": "Homo sapiens", "assay": "Clearance in healthy human at 1500 mg, po administered as single dose", "details": "in vivo"}, "[30]": {"assay": "Cmax in healthy human at 125 mg, po administered as single dose", "details": "in vivo"}, "[31]": {"assay": "Renal clearance in healthy human at 250 mg, po administered as single dose", "details": "in vivo, read-out: CL_renal (converted)"}, "[32]": {"assay": "Renal clearance in healthy human at 1000 mg/kg, po administered as single dose", "assay_type": "ADME, organism-based, Kidney", "design": "route oral", "details": "in vivo, read-out: CL_renal (converted)", "how_it_was_run": "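Renal clearance (CL_r) came from noncompartmental analysis of plasma drawn through 96 h and urine collected over fixed intervals to 96 h. Subjects were fasted healthy volunteers, six per dose cohort, given one oral dose with 240 ml water. Plasma and urine were assayed by LC-MS/MS after solid-phase extraction, with urine LLOQ 200 ng/ml. Values are means (SD).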"}, "[33]": {"test_system": "Homo sapiens", "assay": "Terminal volume of distribution in healthy human at 25 mg, po administered as single dose", "details": "in vivo"}, "[34]": {"test_system": "Homo sapiens", "assay": "Toxicity in healthy human assessed as occurrence of oral hypoesthesia at 1500 […], po", "assay_type": "organism-based", "design": "route oral", "details": "in vivo"}, "[35]": {"test_system": "Homo sapiens", "assay": "Toxicity in healthy human assessed as occurrence of ear pain at 50 […], po", "assay_type": "organism-based", "design": "route oral", "details": "in vivo"}, "[36]": {"test_system": "Homo sapiens", "assay": "Terminal volume of distribution in healthy human at 250 mg, po administered as single dose", "details": "in vivo"}, "[37]": {"test_system": "Homo sapiens", "assay": "Toxicity in healthy human assessed as occurrence of erythema at 50 […], po", "assay_type": "organism-based", "design": "route oral", "details": "in vivo"}, "[38]": {"assay": "Tmax in healthy human at 500 mg, po administered as single dose", "details": "in vivo"}, "[39]": {"test_system": "Homo sapiens", "assay": "Toxicity in healthy human assessed as occurrence of ear pain at 1500 […], po", "assay_type": "organism-based", "design": "route oral", "details": "in vivo"}, "[40]": {"test_system": "Homo sapiens", "assay": "Toxicity in healthy human assessed as occurrence of pruritus at 25 […], po", "assay_type": "organism-based", "design": "route oral", "details": "in vivo"}, "[41]": {"test_system": "Homo sapiens", "assay": "AUC (0 to infinity) in healthy human at 500 […], po administered as single dose", "assay_type": "ADME, organism-based, Plasma", "design": "time infinity, route oral", "details": "in vivo"}, "[42]": {"assay": "Tmax in healthy human at 125 mg, po administered as single dose", "details": "in vivo"}}, "data": [{"smiles": "COc1c(N2C[C@@H](C)C[C@H](N)C2)ccc2c(=O)c(C(=O)O)cn(C3CC3)c12", "note": "[NEMONOXACIN]", "values": [{"measurement": "MIC90", "setting": "[1]", "result": 0.12, "unit": "µg/mL"}, {"measurement": "Activity", "setting": "[2]", "result": 0, "unit": "%"}, {"measurement": "half-life", "setting": "[3]", "result": 8.49, "unit": "h"}, {"measurement": "Activity", "setting": "[4]", "result": 0, "unit": "%"}, {"measurement": "Activity", "setting": "[5]", "result": 0, "unit": "%"}, {"measurement": "Activity", "setting": "[6]", "result": 0, "unit": "%"}, {"measurement": "MIC90", "setting": "[7]", "result": 0.015, "unit": "µg/mL"}, {"measurement": "Activity", "setting": "[8]", "result": 0, "unit": "%"}, {"measurement": "Activity", "setting": "[9]", "result": 0, "unit": "%"}, {"measurement": "Activity", "setting": "[10]", "result": 0, "unit": "%"}, {"measurement": "Cmax", "setting": "[11]", "result": 7220, "unit": "ng/mL"}, {"measurement": "Tmax", "setting": "[12]", "result": 1.67, "unit": "h"}, {"measurement": "MIC90", "setting": "[13]", "result": 0.12, "unit": "µg/mL"}, {"measurement": "CL", "setting": "[14]", "result": 3.83, "unit": "mL/min/kg"}, {"measurement": "Activity", "setting": "[15]", "result": 0, "unit": "%"}, {"measurement": "Activity", "setting": "[16]", "result": 0, "unit": "%"}, {"measurement": "Activity", "setting": "[17]", "result": 0, "unit": "%"}, {"measurement": "Activity", "setting": "[18]", "result": 17, "unit": "%"}, {"measurement": "half-life", "setting": "[19]", "result": 14.8, "unit": "h"}, {"measurement": "Ratio", "setting": "[20]", "result": 1812}, {"measurement": "Ratio", "setting": "[21]", "result": 24}, {"measurement": "AUC", "setting": "[22]", "result": 63310, "unit": "ng·h/mL"}, {"measurement": "Cmax", "setting": "[23]", "result": 2400, "unit": "ng/mL"}, {"measurement": "Activity", "setting": "[24]", "result": 0, "unit": "%"}, {"measurement": "Vbeta", "setting": "[25]", "result": 4.25, "unit": "L/kg"}, {"measurement": "Activity", "setting": "[26]", "result": 17, "unit": "%"}, {"measurement": "CL renal", "setting": "[27]", "result": 1.13, "unit": "mL/min/kg"}, {"measurement": "Activity", "setting": "[28]", "result": 0, "unit": "%"}, {"measurement": "CL", "setting": "[29]", "result": 3, "unit": "mL/min/kg"}, {"measurement": "Cmax", "setting": "[30]", "result": 1220, "unit": "ng/mL"}, {"measurement": "CL renal", "setting": "[31]", "result": 1.83, "unit": "mL/min/kg"}, {"measurement": "CL renal", "setting": "[32]", "result": 1.4, "unit": "mL/min/kg"}, {"measurement": "Vbeta", "setting": "[33]", "result": 4.21, "unit": "L/kg"}, {"measurement": "Activity", "setting": "[34]", "result": 0, "unit": "%"}, {"measurement": "Activity", "setting": "[35]", "result": 0, "unit": "%"}, {"measurement": "Vbeta", "setting": "[36]", "result": 3.58, "unit": "L/kg"}, {"measurement": "Activity", "setting": "[37]", "result": 0, "unit": "%"}, {"measurement": "Tmax", "setting": "[38]", "result": 2, "unit": "h"}, {"measurement": "Activity", "setting": "[39]", "result": 0, "unit": "%"}, {"measurement": "Activity", "setting": "[40]", "result": 0, "unit": "%"}, {"measurement": "AUC", "setting": "[41]", "result": 32360, "unit": "ng·h/mL"}, {"measurement": "Tmax", "setting": "[42]", "result": 0.75, "unit": "h"}]}]}
